Most compounds without a hit are left out; they make up all but 1.2% or so of the library.
Diaphorase inh: counter-screen for diaphorase-based assays: diaphorase inhibitors and chemical oxidizers. hit rate 0.69% among 190,000. inhibition, % at 20 µM. AID 1217. diaphorase resazurin-to-resorufin fluorescence, NADH, 16 min; bacterial (C. kluyveri) enzyme, not human;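 active = primary screen inhibition at 20 µM above a set limit, cut at about 50% in these data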;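 note: plate controls were DMSO with full reaction for no effect and wells lacking NADH for full effect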
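System: Diaphorase enzyme from Clostridium kluyveri | Amount: Enzyme working solution with 0.14 U/mL diaphorase | Benchmarks: No-NADH positive control and DMSO neutral control | Signal: Fluorescence of resorufin formed from resazurin, Ex 544/Em 590 nm | Schedule: 16-min room-temperature incubation before reading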
HKDC1 inh: inhibitors of human hexokinase HKDC1; hit rate 0.16% among 340,000; recombinant HKDC1, G6PDH/diaphorase resazurin coupled fluorescence; inhibition, % at 20 µM; Q2TB90;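 active = inhibition above about 35% when tested at 20 µM, limit read from the data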;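 note: plate controls were DMSO wells with enzyme for no effect and DMSO wells lacking enzyme for full effect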
Target sequence (Q2TB90 whole entry, looked up): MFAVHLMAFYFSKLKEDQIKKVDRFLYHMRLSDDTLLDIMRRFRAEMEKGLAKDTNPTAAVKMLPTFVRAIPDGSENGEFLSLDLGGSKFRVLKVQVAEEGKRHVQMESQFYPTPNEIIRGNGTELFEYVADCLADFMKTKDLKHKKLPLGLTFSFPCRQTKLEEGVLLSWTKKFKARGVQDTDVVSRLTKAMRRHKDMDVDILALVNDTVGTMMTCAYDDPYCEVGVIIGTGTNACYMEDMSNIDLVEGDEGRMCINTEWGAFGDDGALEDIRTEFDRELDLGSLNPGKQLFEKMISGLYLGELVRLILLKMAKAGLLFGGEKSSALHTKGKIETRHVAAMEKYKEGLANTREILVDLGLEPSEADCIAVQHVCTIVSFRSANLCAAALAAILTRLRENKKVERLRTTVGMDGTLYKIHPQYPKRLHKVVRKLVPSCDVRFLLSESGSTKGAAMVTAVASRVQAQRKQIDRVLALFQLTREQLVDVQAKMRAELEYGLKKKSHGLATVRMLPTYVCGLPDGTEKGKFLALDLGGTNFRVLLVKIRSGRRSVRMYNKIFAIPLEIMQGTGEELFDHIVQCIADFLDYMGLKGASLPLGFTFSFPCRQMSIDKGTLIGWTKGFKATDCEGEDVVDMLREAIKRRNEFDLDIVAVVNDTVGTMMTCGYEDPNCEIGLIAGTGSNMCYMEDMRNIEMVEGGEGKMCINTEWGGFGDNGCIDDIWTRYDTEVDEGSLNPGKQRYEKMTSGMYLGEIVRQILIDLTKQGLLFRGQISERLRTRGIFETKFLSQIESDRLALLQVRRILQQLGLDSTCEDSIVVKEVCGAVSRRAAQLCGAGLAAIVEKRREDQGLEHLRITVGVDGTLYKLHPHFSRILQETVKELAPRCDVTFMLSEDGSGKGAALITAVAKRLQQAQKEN
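Assay system: recombinant HKDC1 hexokinase; detection: coupled resazurin fluorescence, excitation 525 nm, emission 613 nm; benchmarks: DMSO-plus-enzyme-mix negative control, buffer-substituted positive control; compound dosing: single 20 µM dose; schedule: 90 min at room temperature in dark; also added: glucose plus 1 mM ATP as hexokinase substrates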
G6PDH counter: inhibits Leuconostoc G6PDH, flagging false hits in G6PDH-based assays | Purified L. mesenteroides G6PDH, diaphorase/resazurin coupled fluorescence, 45 min | inhibition, % at 5 µM | hit rate 0.12% among 200,000; in the data active = inhibition above about 50%
PfGluPho inh: PfG6PD (Plasmodium falciparum) enzyme inhibition | hit rate 0.78% among 350,000 | PfGluPho enzyme, NADPH resazurin-diaphorase fluorescence | inhibition, % at 20 µM;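 active = inhibition reaching at least a set limit at 20 µM in the primary screen, cut at about 59% in these data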;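 note: 0% = DMSO wells with substrate and 100% = DMSO wells lacking glucose-6-phosphate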
Diaphorase act: counter-screen for diaphorase-based assays: diaphorase activators and chemical reducers; Diaphorase/resazurin coupled assay, resorufin fluorescence, 16 min; hits give high values; 1 = vehicle wells, 0 = NADH-free wells; activation factor at 20 µM; hit rate 0.005% among 190,000; AID 1229;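 active = diaphorase activity raised at least twofold by the compound at 20 µM; inactive = activation factor below 2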
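Material: Purified diaphorase enzyme from Clostridium kluyveri | Buffer or medium: 50 mM HEPES pH 7.4 with 4.542 mM MgCl2, 0.005% Tween 20 | Times: 16 min enzyme reaction, ambient temperature | Signal: Red resorufin fluorescence at 544/590 nm excitation/emission | Measure: Increased resorufin signal from activators or reducing compounds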
HKDC1 act conf: HKDC1 (human) activation, single-dose confirmed. shares compounds with HKDC1 inh. recombinant HKDC1, G6PDH/diaphorase resazurin fluorescence; hits give low values. inhibition, % at 20 µM. hit rate 14% among 740;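 active = inhibition at or below a set negative limit, negative inhibition meaning the enzyme was activated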
* marks the source's active call; other numbers are inactive results; nt = no result shown; ! = not active in a repeat.

SMILES	Diaphorase inh	HKDC1 inh	G6PDH counter	PfGluPho inh	Diaphorase act	HKDC1 act conf
Cc1c(N=C2C=CC(=O)c3ccccc32)c(=O)n(-c2ccccc2)n1C	58.1*	41.9*	8.7	86.3*	0.4	35.0
Cc1cc(C(=O)N=Nc2c(O)n(C(C)C)c3ccccc23)n[nH]1	54.0*	40.0*	4.3	23.2	0.5	34.4
COC(=O)c1ccc2c(c1)C(C)(C)C(/C=C/c1ccccc1O)=[N+]2C	9.6	38.3*	2.6	14.3	0.9	7.0
O=C(/C=C/c1cccc([N+](=O)[O-])c1)c1ccc([N+](=O)[O-])o1	nt	54.7*	nt	97.8*	nt	nt
O=C(NNC(=O)c1ccccc1C(=O)O)c1ccc(S(=O)(=O)N2CCCCC2)cc1	nt	-4.5	nt	-29.5	nt	nt
O=C(CCN1C(=O)C2CC=CCC2C1=O)Nc1nccs1 (configuration not stated)	nt	-7.2	nt	-3.5	nt	nt
O=C(NC(=S)NNC(=O)c1cnccn1)c1ccc(F)cc1	64.4*	-48.5	-4.3	24.9	0.4	-36.1*
Cc1ccc(CNC(=O)c2ccc3c(=O)n(CC4CCCO4)c(=S)[nH]c3c2)cc1 (configuration not stated)	6.6	-4.5	-23.4	2.4	0.9	nt
O=C1CCC(=O)c2ccc3c4c(ccc1c24)CC3	nt	5.0	nt	36.2	nt	nt
Cc1ccc(-c2n[nH]c(=S)n2/N=C/C=C\c2ccccc2[N+](=O)[O-])cc1	66.2*	-1.5	-6.9	17.6	0.3	nt
CC(C)(C)c1c(Cl)c(O)c(-c2ccccc2)c(=O)n1-c1ccccc1	-10.5	36.2*	-2.2	-22.0	1.1	40.9
CN(C)c1cc[n+](CC(=O)Nc2ccc(OC(F)F)cc2)cc1	nt	-5.2	nt	-2.8	nt	nt
CCN(CC)c1ccc(S(=O)(=O)N2CCOCC2)cc1NC(=O)CN1CCN(Cc2ccccc2)CC1	nt	2.4	nt	23.2	nt	nt
O=c1c2ccccc2nc(/C=C/c2cccnc2)n1CCc1ccccc1	nt	33.8	nt	21.0	nt	38.8
COc1ccc(CCNC(=O)CSC2=NS(=O)(=O)c3cc(F)ccc3N2)cc1OC	nt	nt	nt	-10.0	nt	nt
COCCNc1ccc([N+](=O)[O-])cc1C(=O)Nc1cccc(C)n1	10.9	-57.6	-0.6	-2.0	0.9	-14.4
CC1(C)Cc2c(c(N3CCOCC3)nc3sc4c(NCC5CCCO5)nnnc4c23)CS1 (configuration not stated)	nt	44.9*	nt	52.1	nt	12.0
CC(Sc1nnc(NC2CCCCC2)s1)C(=O)Nc1ccc2c(c1)C(=O)c1ccccc1C2=O (configuration not stated)	56.2*	15.3	7.0	21.8	0.4	nt
CN(C)S(=O)(=O)c1cccc(COC(=O)Cc2c(F)cccc2Cl)c1	nt	-1.3	nt	22.2	nt	nt
CCOC(=O)/C(C#N)=C/c1cc2ccccc2nc1N1CCOCC1	14.2	-12.4	3.1	1.0	0.9	nt
NC(=S)N/N=C/c1ccc(Br)o1	15.9	-55.3	0.9	18.5	0.8	-9.9
O=C1NN(c2ccccc2)C(=O)/C1=C/c1ccc(Sc2ccc(Cl)cc2)o1	nt	41.8*	nt	3.7	nt	10.3
Cc1nn(-c2ccccc2)c(C)c1/C=N/n1c(-c2ccc(Cl)cc2)n[nH]c1=S	6.6	-9.4	-26.0	14.4	0.9	nt
CCN(CC)c1nc2c3c(nc4c(c3c1C#N)CC(=O)N4c1ccc(Cl)cc1)NC(C)=N2	58.4*	13.2	-23.6	23.7	0.4	nt
N#Cc1ccc(CSc2nnc(NC(=O)c3ccc4ncsc4c3)s2)cc1	9.0	51.2*	15.8	-4.4	0.9	40.7
SMILES	Diaphorase inh	HKDC1 inh	G6PDH counter	PfGluPho inh	Diaphorase act	HKDC1 act conf
CCN(CC)c1ccc2c(c1)oc(=O)c1c(Cl)cc(=O)oc12	15.7	48.6*	-36.8	8.0	0.8	47.7
CC(=O)NC1C(=O)N(CCN2CCOCC2)c2ccc(Br)cc21 (configuration not stated)	nt	80.8*	nt	18.9	nt	61.0
Cc1cc(C(F)F)n2ncc(C(=O)NCCc3ccccc3Cl)c2n1	25.5	31.1	-1.3	27.1	0.7	nt
COc1cc(C=c2c3ccccc3n3c2cc(-c2ccccc2)[n+]3C)cc(OC)c1OC	nt	26.9	nt	13.7	nt	nt
CCCCC[C@H](O)/C=C/[C@@H]1[C@@H](C/C=C\CCCC(=O)O)[C@@H](O)C[C@H]1O	-3.6	-7.2	11.2	-1.4	1	nt
O=C(CSc1nc2ncc(Cl)cc2[nH]1)Nc1ccccc1-c1ccccc1	nt	2.8	nt	-14.2	nt	nt
COc1cc(SC#N)ccc1N=Cc1c(C)[nH]n(-c2ccc(Cl)cc2)c1=O	4.1	-40.7	2.8	14.2	1	-38.2*
Cc1ccc(C)c(N2CCN(C(=O)c3ccc(Cl)c(NC4=NC5CS(=O)(=O)CC5S4)c3)CC2)c1 (configuration not stated)	nt	-0.3	nt	15.2	nt	nt
Cc1cc(C)c2c(=O)n(CC(=O)NCCCN3CCOCC3)sc2n1	-7.4	7.0	16.2	70.3*	1.1	nt
Nc1nc(-c2cccc(Br)c2)cs1	4.6	-65.1	6.5	11.3	1	-40.6*
Cc1csc(NC(=O)Cn2nc(C)c([N+](=O)[O-])c2C)n1	6.7	-2.0	-1.2	7.8	0.9	nt
O=C(/C=C/c1ccc(F)cc1)NC(=S)NNC(=O)c1cnccn1	nt	-30.7	nt	-10.9	nt	nt
O=C(NNC(=S)Nc1ccc(Cl)c(Cl)c1)c1ccccn1	-10.4	-57.4	-9.3	-8.2	1.1	-74.1*
CCCCNCCOCCOc1ccccc1-c1ccccc1	10.3	-58.9	8.8	6.2	0.9	-7.3
Cc1cc(C)c(S(=O)(=O)N2CCCCC2)c(C)c1N(C)S(=O)(=O)c1ccc(Cl)cc1	13.5	-1.5	-1.7	10.2	0.9	nt
COc1cc(/C=C2\SC(=S)N(NC(=O)c3cccnc3)C2=O)ccc1O	nt	-1.8	nt	-51.8	nt	nt
COc1ccc(NC(=O)COC(=O)c2c(NC(C)=O)sc(C)c2C)cc1	nt	nt	nt	-5.4	nt	nt
CCOC(=O)/C=C/C(=O)OCC(=O)Nc1ccc(Cl)cn1	8.0	6.8	8.1	1.1	0.9	nt
Cc1oc2c(O)c(O)ccc2c(=O)c1-c1ccccc1	nt	5.7	nt	-6.4	nt	nt
C[C@H](O)[C@@H]1C(=O)N2CCc3ccc(-c4ccccc4)cc3[C@@H]2C[C@@H]1N(C)C(=S)Nc1ccc(F)cc1	nt	nt	nt	22.2	nt	nt
CN(C)c1ccc(/C=N/n2c(-c3cccnc3)n[nH]c2=S)cc1	72.1*	-8.7	7.2	38.3	0.3	nt
O=C(Nc1ccc(Nc2ccncc2)cc1)c1ccc(Nc2ccnc3ccc([N+](=O)[O-])cc23)cc1	nt	43.7*	nt	49.9	nt	-7.2
O=C(Nc1ccc(Cc2ccncc2)cc1)c1cccc([N+](=O)[O-])c1	19.5	-8.4	9.9	5.7	0.8	nt
O=C(COC(=O)c1cc(S(=O)(=O)N2CCCC2)ccc1O)Nc1ccccc1Br	nt	-3.6	nt	-7.8	nt	nt
CN(C)C(=O)c1ccc(NC(=O)CN2C(=O)NC3(CCCc4ccccc43)C2=O)cc1 (configuration not stated)	nt	-0.2	nt	-16.6	nt	nt
O=C(N/N=C/c1ccc(O)cc1O)/C(=C/c1ccccc1)CCO	18.7	-40.1	-11.9	-27.0	0.8	-18.8

Source: PubChem BioAssay
